According to ChEMBL document CHEMBL3352317, “Protective mechanisms of acacetin against D-galactosamine and lipopolysaccharide-induced fulminant hepatic failure in mice” (J Nat Prod, 2014):
Activity calls are given as the source filed them. The rule behind the calls is not given here.

Experiments:
[1] = test system: Mus musculus; assay: Effect on liver histology in GalN/LPS-induced ICR mouse FHF model assessed as inhibition of increase in inflammatory cell infiltration at 100 mg/kg, ip administered 1 hr prior to GalN/LPS challenge measured after 6 hrs by hematoxylin/eosin staining-based assay; assay type: functional, organism-based; set-up: dose 100 mg/kg
[2] = test system: Mus musculus; assay: Effect on serum TNF-alpha level in ICR mouse at 100 mg/kg, ip by ELISA (reference value: 14.1 +/- 1.1 pg/ml); assay type: ADME, organism-based; set-up: dose 100 mg/kg, route intraperitoneal; details: in vivo
[3] = test system: Mus musculus; assay: Hepatoprotective effect in GalN/LPS-induced ICR mouse FHF model assessed as serum TNF-alpha level at 100 mg/kg, ip administered 1 hr prior to GalN/LPS challenge measured after 6 hrs by ELISA (reference value: 78.9 +/- 14.9 pg/ml); assay type: functional; details: route intraperitoneal
[4] = test system: Mus musculus; assay: Effect on serum IL-6 level in ICR mouse at 100 mg/kg, ip by ELISA (reference value: 96.7 +/- 4.9 pg/ml); assay type: ADME, organism-based; set-up: dose 100 mg/kg, route intraperitoneal; details: in vivo
[5] = test system: Mus musculus; assay: Hepatoprotective effect in GalN/LPS-induced ICR mouse FHF model assessed as serum TNF-alpha level at 100 mg/kg, ip administered 1 hr prior to GalN/LPS challenge measured after 6 hrs by ELISA (reference value: 605.8 +/- 96.8 pg/ml); assay type: functional; details: route intraperitoneal
[6] = test system: Mus musculus; assay: Hepatoprotective effect in GalN/LPS-induced ICR mouse FHF model assessed as reduction in TLR4 protein expression at 100 mg/kg, ip administered 1 hr prior to GalN/LPS challenge measured after 6 hrs by Western blotting analysis relative to control; assay type: functional, organism-based; set-up: dose 100 mg/kg
Summary of the method: (§1)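 Livers from ICR mice given 100 mg/kg ip (5% DMSO−saline) 1 h before GalN 800 mg/kg/LPS 40 μg/kg, harvested at 6 h. Western blot: 20 μg liver homogenate protein (nuclear extracts for NF-κB), 10−17% SDS-PAGE, PVDF, blocked in 5% milk or BSA, primary antibody overnight at 4 °C, ECL detection; phospho versus total MAPKs; n = 8−10.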

[7] = test system: Mus musculus; assay: Hepatoprotective effect in GalN/LPS-induced ICR mouse FHF model assessed as reduction in NF-kappaB protein expression at 100 mg/kg, ip administered 1 hr prior to GalN/LPS challenge measured after 6 hrs by Western blotting analysis relative to control; assay type: functional, organism-based; set-up: dose 100 mg/kg; summary of the method: as §1
[8] = test system: Mus musculus; assay: Hepatoprotective effect in GalN/LPS-induced ICR mouse FHF model assessed as reduction in p38 phosphorylation at 100 mg/kg, ip administered 1 hr prior to GalN/LPS challenge measured after 6 hrs by Western blotting analysis relative to control; assay type: functional, organism-based; set-up: dose 100 mg/kg; summary of the method: as §1
[9] = test system: Mus musculus; assay: Hepatoprotective effect in GalN/LPS-induced ICR mouse FHF model assessed as reduction in ERK phosphorylation at 100 mg/kg, ip administered 1 hr prior to GalN/LPS challenge measured after 6 hrs by Western blotting analysis relative to control; assay type: functional, organism-based; set-up: dose 100 mg/kg; summary of the method: as §1
[10] = test system: Mus musculus; assay: Hepatoprotective effect in GalN/LPS-induced ICR mouse FHF model assessed as reduction in JNK phosphorylation at 100 mg/kg, ip administered 1 hr prior to GalN/LPS challenge measured after 6 hrs by Western blotting analysis relative to control; assay type: functional, organism-based; set-up: dose 100 mg/kg; summary of the method: as §1
[11] = test system: Mus musculus; assay: Induction of autophagic flux in GalN/LPS-induced ICR mouse FHF model assessed as increase in Atg-5 protein expression at 100 mg/kg, ip administered 1 hr prior to GalN/LPS challenge measured after 6 hrs by Western blotting analysis relative to control; assay type: functional, organism-based; set-up: dose 100 mg/kg; summary of the method: as §1
[12] = test system: Mus musculus; assay: Induction of autophagic flux in GalN/LPS-induced ICR mouse FHF model assessed as increase in Atg-7 protein expression at 100 mg/kg, ip administered 1 hr prior to GalN/LPS challenge measured after 6 hrs by Western blotting analysis relative to control; assay type: functional, organism-based; set-up: dose 100 mg/kg; summary of the method: as §1
[13] = test system: Mus musculus; assay: Induction of autophagic flux in GalN/LPS-induced ICR mouse FHF model assessed as increase in LC3-2 protein expression at 100 mg/kg, ip administered 1 hr prior to GalN/LPS challenge measured after 6 hrs by Western blotting analysis relative to control; assay type: functional, organism-based; set-up: dose 100 mg/kg; summary of the method: as §1
[14] = test system: Mus musculus; assay: Induction of autophagic flux in GalN/LPS-induced ICR mouse FHF model assessed as reduction in p62 level at 100 mg/kg, ip administered 1 hr prior to GalN/LPS challenge measured after 6 hrs by Western blotting analysis relative to control; assay type: functional, organism-based; set-up: dose 100 mg/kg; summary of the method: as §1
[15] = test system: Mus musculus; assay: Induction of autophagic flux in GalN/LPS-induced ICR mouse FHF model assessed as […] in Beclin-1 protein expression at 100 mg/kg, ip administered 1 hr prior to GalN/LPS challenge measured after 6 hrs by Western blotting analysis relative to control; assay type: functional, organism-based; set-up: dose 100 mg/kg; summary of the method: as §1
[16] = test system: Mus musculus; assay: Induction of autophagic flux in GalN/LPS-induced ICR mouse FHF model assessed as increase in autophagic vacuoles at 100 mg/kg, ip administered 1 hr prior to GalN/LPS challenge measured after 6 hrs by transmission electron microscopy relative to control; assay type: functional, organism-based; set-up: dose 100 mg/kg
Summary of the method: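 Mice given 100 mg/kg ip 1 h before GalN (800 mg/kg)/LPS (40 μg/kg); liver fixed at 6 h in 2.5% glutaraldehyde, 1% formaldehyde, 100 mM sodium phosphate pH 7.2; ultrathin 60−70 nm sections counterstained with uranyl acetate and lead citrate, autophagic vacuoles counted by transmission electron microscopy; n = 8−10.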

[17] = test system: Hepatocyte; assay: Hepatoprotective effect in primary hepatocytes (unknown origin); assay type: functional, cell-based
[18] = test system: Mus musculus; assay: Hepatoprotective effect in ip dosed GalN/LPS-induced ICR mouse FHF model assessed as survival rate administered 1 hr prior to GalN/LPS challenge measured up to 24 hrs; assay type: functional, organism-based
Summary of the method: (§2)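 Male 6-week-old ICR mice (24−26 g), fasted 18 h with water allowed. Vehicle (5% DMSO−saline) or drug suspended in it (25, 50, 100 mg/kg) given ip 1 h before ip GalN (800 mg/kg) plus LPS (40 μg/kg, E. coli O111:B4) in PBS. Survival was monitored over 24 h after the challenge. There were 10 mice per group.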

[19] = test system: Mus musculus; assay: Hepatoprotective effect in GalN/LPS-induced ICR mouse FHF model assessed as survival rate at 100 mg/kg, ip administered 1 hr prior to GalN/LPS challenge measured after 24 hrs; assay type: functional; details: route intraperitoneal; summary of the method: as §2
[20] = test system: Mus musculus; assay: Effect serum ALT level in ICR mouse at 100 mg/kg, ip by spectrophotometry (reference value: 49.6 +/- 9.9 U/L); assay type: ADME, organism-based; set-up: dose 100 mg/kg, route intraperitoneal; details: in vivo
[21] = test system: Mus musculus; assay: Hepatoprotective effect in GalN/LPS-induced ICR mouse FHF model assessed as serum ALT level at 25 mg/kg, ip administered 1 hr prior to GalN/LPS challenge measured after 6 hrs by spectrophotometry (reference value: 618.4 +/- 43.7 U/L); assay type: functional; details: route intraperitoneal
[22] = test system: Mus musculus; assay: Hepatoprotective effect in GalN/LPS-induced ICR mouse FHF model assessed as serum ALT level at 50 mg/kg, ip administered 1 hr prior to GalN/LPS challenge measured after 6 hrs by spectrophotometry (reference value: 618.4 +/- 43.7 U/L); assay type: functional; details: route intraperitoneal
[23] = test system: Mus musculus; assay: Hepatoprotective effect in GalN/LPS-induced ICR mouse FHF model assessed as serum ALT level at 100 mg/kg, ip administered 1 hr prior to GalN/LPS challenge measured after 6 hrs by spectrophotometry (reference value: 618.4 +/- 43.7 U/L); assay type: functional; details: route intraperitoneal
[24] = test system: Mus musculus; assay: Toxicity in ICR mouse at 100 mg/kg, ip; assay type: organism-based; set-up: dose 100 mg/kg, route intraperitoneal; details: in vivo
[25] = test system: Mus musculus; assay: Effect on liver histology in GalN/LPS-induced ICR mouse FHF model assessed as inhibition of multiple areas of portal inflammation at 100 mg/kg, ip administered 1 hr prior to GalN/LPS challenge measured after 6 hrs by hematoxylin/eosin staining-based assay; assay type: functional, organism-based; set-up: dose 100 mg/kg
[26] = test system: Mus musculus; assay: Effect on liver histology in GalN/LPS-induced ICR mouse FHF model assessed as inhibition of hepatocellular necrosis at 100 mg/kg, ip administered 1 hr prior to GalN/LPS challenge measured after 6 hrs by hematoxylin/eosin staining-based assay; assay type: functional, organism-based; set-up: dose 100 mg/kg
[27] = test system: Mus musculus; assay: Effect on liver histology in ICR mouse at 100 mg/kg, ip after 6 hr by hematoxylin/eosin staining-based assay; details: in vivo

`COc1ccc(-c2cc(=O)c3c(O)cc(O)cc3o2)cc1` [ACACETIN] was tested, and the Activity [1] was “Active”, the Activity [2] was 13.1 pg/mL and the Activity [3] was 27.4 pg/mL. The Activity [4] was 131 pg/mL, the Activity [5] was 27.4 pg/mL and the Activity [6] was “Active”. For the same compound, the Activity [7] was “Active”, the Activity [8] was “Active” and the Activity [9] was “Active”. The Activity [10] was “Active”, the Activity [11] was “Active” and the Activity [12] was “Active”. The Activity [13] was “Active”, the Activity [14] was “Active” and the Activity [15] was “inactive”. For the same compound, the Activity [16] was “Active”, the Activity [17] was “Active” and the Survival [18] was “Dose-dependent effect”. It also gave a survival at 100 mg/kg [19] of 80%, an Activity [20] of 64.4 U/L and an Activity [21] of 520.1 U/L. The Activity [22] was 395.6 U/L, the Activity [23] was 361.3 U/L and the Activity [24] was “Non-toxic”. For the same compound, the Activity [25] was “Active”, the Activity [26] was “Active” and the Activity [27] was “Non-toxic”.
